As a reminder, the MIC90 is the lowest concentration that inhibits either 90% of growth or 90% of the strains tested, depending on the study. High values mean lower susceptibility, low ones higher susceptibility. The MIC is the least concentration at which growth counts as inhibited. One may read the MIC50 as an inhibitory concentration at the 50% level, which refers to growth in some studies and to a panel of isolates in others.

Structures are written as SMILES. ≈ marks a conversion by molar mass, not a printed value.

Series [1] relates to Pseudomonas aeruginosa. The series is described as follows: Antibacterial activity against Pseudomonas aeruginosa. Format: functional.
The test system of series [2] is Pseudomonas aeruginosa. The series is described as follows: Antibacterial activity against imipenem-sensitive Pseudomonas aeruginosa isolate 1091-05 infected in sc dosed neutropenic-C3H/HeN mouse assessed as mouse survival administered 4 hrs post infection followed by BID dosing for two days measured on day 10. Format: functional. The following applies: isolate 1091-05, sc, read-out: PD50.

Series [3] has as its system Klebsiella pneumoniae. Briefly: Antibacterial activity against Klebsiella pneumoniae 1000-02. It counts as functional.
Series [4] relates to Pseudomonas aeruginosa. Briefly: Antibacterial activity against Pseudomonas aeruginosa isolate 1091-05. It counts as functional.
Another series deals with Acinetobacter baumannii. The series is described as follows: Antibacterial activity against Acinetobacter baumannii AB-3167. It counts as functional.
Series [5] has as its system Pseudomonas aeruginosa. Briefly: Antibacterial activity against imipenem-sensitive Pseudomonas aeruginosa isolate 1091-05 infected in ip dosed SF-1 mouse assessed as survival of animal administered 0.5 and 4 hrs post infected measured on day 4. It counts as functional. Particulars: isolate 1091-05, ip, read-out: PD50.
Series [6] can be described thus: Chemical stability of the compound in phosphate buffer at pH 6 at 1 uM after 24 hrs by HPLC analysis. The following applies: pH 6, 24 h. It counts as physicochemical. The essentials:
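Hydrolytic stability of the β-lactam ring was measured in aqueous buffer at pH 6.0 and 37 °C.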

A short description of series [7]: Chemical stability of the compound in phosphate buffer at pH 8 assessed as drug degradation at 1 uM after 100 hrs by HPLC analysis. Format: physicochemical. The following applies: read-out: Drug degradation. The essentials: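 Hydrolytic β-lactam ring-opening was followed in aqueous buffer at pH 8.0 and 37 °C over a 100 h incubation. The read-out was percent degradation.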

Series [8] deals with Pseudomonas aeruginosa. The series is described as follows: Antibacterial activity against low inoculum imipenem-sensitive Pseudomonas aeruginosa isolate 1091-05 infected in sc dosed neutropenic-C3H/HeN mouse assessed as mouse survival administered 4 hrs post infection followed by BID dosing for two days measured on day 10. Format: functional. Particulars: isolate 1091-05, sc, read-out: PD50.

The nature of series [9]: Fraction unbound in mouse plasma at 1 uM by LC-MS/MS analysis. It counts as ADME, cell-free.
For another series, the system named is Acinetobacter sp. Briefly: Antimicrobial activity against Acinetobacter sp. It counts as functional.
In a further series the test system is Klebsiella aerogenes. The series is described as follows: Antimicrobial activity against Enterobacter aerogenes. It counts as functional.
The next series has as its system Serratia marcescens. Briefly: Antimicrobial activity against Serratia marcescens. It counts as functional.
The next series deals with Citrobacter freundii. Briefly: Antimicrobial activity against Citrobacter freundii. It counts as functional.
Series [10] concerns Stenotrophomonas maltophilia. Briefly: Antimicrobial activity against Stenotrophomonas maltophilia. Format: functional.
Series [11] can be described thus: Plasma protein binding in human. The following applies: read-out: PPB (converted). It counts as ADME, cell-free.
The test system of series [12] is Escherichia coli. The series is described as follows: Antimicrobial activity against CTX-M-positive extended spectrum beta-lactamase-producing Escherichia coli. Format: functional.
Series [13] deals with Pseudomonas aeruginosa. Briefly: Antibacterial activity against Pseudomonas aeruginosa clinical isolate. It counts as functional.
Series [14] deals with Klebsiella pneumoniae. Briefly: Antimicrobial activity against extended spectrum beta-lactamase-producing Klebsiella pneumoniae. Format: functional.
Series [15] deals with Pseudomonas aeruginosa. Briefly: Antibacterial activity against metallo-beta-lactamase producing Pseudomonas aeruginosa. Format: functional.
The subject of series [16] is Klebsiella pneumoniae. The series is described as follows: Antimicrobial activity against Klebsiella pneumoniae clinical isolate. It counts as functional.
Series [17] has as its system Pseudomonas aeruginosa. Briefly: Antibacterial activity against Pseudomonas aeruginosa cystic fibrosis isolate. It counts as functional.
The subject of series [18] is Escherichia coli. Briefly: Antimicrobial activity against extended spectrum beta-lactamase-producing Escherichia coli. Format: functional.
In series [19] the test system is Escherichia coli. The series is described as follows: Antimicrobial activity against Escherichia coli clinical isolate. It counts as functional.
For series [20], the system named is Klebsiella pneumoniae. Briefly: Antimicrobial activity against carbapenemase-producing Klebsiella pneumoniae. It counts as functional.

The molecule `C[C@@H](O)Cn1c(-c2cc(=O)c(O)c[nH]2)nn(S(=O)(=O)[N-]C(=O)N2C[C@H](NC(=O)/C(=N\OC(C)(C)C(=O)[O-])c3csc(N)n3)C2=O)c1=O.[Na+].[Na+]` yielded an MIC90 in the series with Pseudomonas aeruginosa [1] of 1 µg/mL. For the same molecule, the ED50 was 32.7 mg/kg with Pseudomonas aeruginosa [2] and below 1 mg/kg with Pseudomonas aeruginosa [5]. For the same molecule, the MIC in the series on Klebsiella pneumoniae [3] turned out to be 0.5 µg/mL; with Pseudomonas aeruginosa [4] it was 0.125 µg/mL; with Acinetobacter baumannii, 1 µg/mL.
`CC(C)(O/N=C(\C(=O)N[C@H]1CN(C(=O)[N-]S(=O)(=O)n2nc(-c3cc(=O)c(O)c[nH]3)n(CC(N)=O)c2=O)C1=O)c1csc(N)n1)C(=O)[O-].[Na+].[Na+]` registered an MIC90 with Pseudomonas aeruginosa [1] of 1 µg/mL. The ED50 in the series on Pseudomonas aeruginosa [2] was found to be 25 mg/kg. Further, the MIC in the series with Klebsiella pneumoniae [3] is 1 µg/mL; against Pseudomonas aeruginosa [4], 0.125 µg/mL; against Acinetobacter baumannii it was 1 µg/mL.
In the series with Pseudomonas aeruginosa [1], `COCCn1c(-c2cc(=O)c(O)c[nH]2)nn(S(=O)(=O)[N-]C(=O)N2C[C@H](NC(=O)/C(=N\OC(C)(C)C(=O)[O-])c3csc(N)n3)C2=O)c1=O.[Na+].[Na+]` came in with an MIC90 of 1 µg/mL. Also, the ED50 in the series on Pseudomonas aeruginosa [2] was above 70.8 mg/kg. In addition, the results for the minimal inhibitory concentration (MIC) against Klebsiella pneumoniae [3], against Pseudomonas aeruginosa [4] and in the series with Acinetobacter baumannii were 0.5 µg/mL, 0.5 µg/mL and 4 µg/mL, respectively.
In the case of `CC(C)(O/N=C(\C(=O)N[C@H]1CN(C(=O)[N-]S(=O)(=O)n2nc(-c3cc(=O)c(O)c[nH]3)n(C[C@@H]3CCCO3)c2=O)C1=O)c1csc(N)n1)C(=O)[O-].[Na+].[Na+]`, the ED50 with Pseudomonas aeruginosa [2] was above 100 mg/kg; in the series with Pseudomonas aeruginosa [5], 2.8 mg/kg. The figures for the MIC in the series with Klebsiella pneumoniae [3], against Pseudomonas aeruginosa [4] and in the series on Acinetobacter baumannii were 0.5 µg/mL, 0.5 µg/mL and 2 µg/mL, respectively.
Take `C[C@H]1[C@H](NC(=O)/C(=N\OC(C)(C)C(=O)[O-])c2csc(N)n2)C(=O)N1C(=O)[N-]S(=O)(=O)n1nc(-c2cc(=O)c(O)c[nH]2)n(C[C@@H](O)CO)c1=O.[Na+].[Na+]`: the MIC90 in the series with Pseudomonas aeruginosa [1] stood at 0.5 µg/mL. Besides, in [6], the Stability entry is “Stable”. For the same molecule, the degraded at 100 h, 1 µM in [7] is 20%. Also, the results for the MIC in the series on Klebsiella pneumoniae [3], against Pseudomonas aeruginosa [4] and in the series on Acinetobacter baumannii were 0.5 µg/mL, 0.25 µg/mL and 2 µg/mL, respectively. In the series with Pseudomonas aeruginosa [8], the ED50 was found to be 1.4 mg/kg. Further, in [9], the fraction unbound at 1 µM was 0.51.
As to `C[C@H](O)Cn1c(-c2cc(=O)c(O)c[nH]2)nn(S(=O)(=O)[N-]C(=O)N2C(=O)[C@@H](NC(=O)/C(=N\OC(C)(C)C(=O)[O-])c3csc(N)n3)[C@@H]2C)c1=O.[Na+].[Na+]`, the MIC90 with Pseudomonas aeruginosa [1] was 0.5 µg/mL. Also, the ED50 in the series with Pseudomonas aeruginosa [2] was 21.3 mg/kg. For the same molecule, the figures for the MIC in the series with Klebsiella pneumoniae [3], with Pseudomonas aeruginosa [4] and in the series on Acinetobacter baumannii were 1 µg/mL, 0.25 µg/mL and 4 µg/mL, respectively.
As to `C[C@H]1[C@H](NC(=O)/C(=N\OC(C)(C)C(=O)O)c2csc(N)n2)C(=O)N1S(=O)(=O)O` [AZTREONAM], the MIC50 with Acinetobacter sp. is 32 µg/mL (≈ 73.5 µM); with Serratia marcescens, 0.5 µg/mL (≈ 1.15 µM); in the series on Citrobacter freundii, 0.25 µg/mL (≈ 0.574 µM); in [10], above 64 µg/mL. The MIC90 in the series on Acinetobacter sp. is above 64 µg/mL; in the series on Klebsiella aerogenes, 64 µg/mL (≈ 147 µM); against Serratia marcescens it was above 64 µg/mL; against Citrobacter freundii, 64 µg/mL (≈ 147 µM); in series [10], above 64 µg/mL. The ED50 in the series on Pseudomonas aeruginosa [2] was above 200 mg/kg; in the series with Pseudomonas aeruginosa [5], above 50 mg/kg. The MIC worked out at 8 µg/mL (≈ 18.4 µM) in the series on Pseudomonas aeruginosa [4] and 32 µg/mL (≈ 73.5 µM) in the series with Acinetobacter baumannii.
For the molecule `C=CC1=C(C(=O)O)N2C(=O)[C@@H](NC(=O)/C(=N\OCC(=O)O)c3csc(N)n3)[C@H]2SC1` [CEFIXIME], the fraction unbound in [11] was 0.35.
Turning to `COCC1=C(C(=O)O)N2C(=O)[C@@H](NC(=O)/C(=N\OC)c3csc(N)n3)[C@H]2SC1` [CEFPODOXIME], the fraction unbound in series [11] is 0.75.
On to `C[C@@H](O)[C@H]1C(=O)N2C(C(=O)O)=C(S[C@@H]3CN[C@H](C(=O)N(C)C)C3)[C@H](C)[C@H]12` [MEROPENEM], for which the MIC50 against Acinetobacter sp. turned out to be 1 µg/mL (≈ 2.61 µM); against Escherichia coli [12], 0.06 µg/mL (≈ 0.156 µM); against Pseudomonas aeruginosa [13], 8 µg/mL (≈ 20.9 µM); against Klebsiella pneumoniae [14] it was 0.06 µg/mL (≈ 0.156 µM); against Pseudomonas aeruginosa [15], 8 µg/mL (≈ 20.9 µM); against Klebsiella aerogenes it was 0.06 µg/mL (≈ 0.156 µM). Also, the MIC50 in the series on Serratia marcescens is 0.06 µg/mL (≈ 0.156 µM); against Klebsiella pneumoniae [16], 0.06 µg/mL (≈ 0.156 µM); against Citrobacter freundii it was 0.06 µg/mL (≈ 0.156 µM); with Pseudomonas aeruginosa [17], 8 µg/mL (≈ 20.9 µM); against Escherichia coli [18], 0.06 µg/mL (≈ 0.156 µM); against Escherichia coli [19] it was 0.06 µg/mL (≈ 0.156 µM). For the same molecule, the MIC50 with Klebsiella pneumoniae [20] is 0.06 µg/mL (≈ 0.156 µM); in series [10], above 64 µg/mL. The MIC90 with Acinetobacter sp. was 32 µg/mL (≈ 83.4 µM); against Pseudomonas aeruginosa [1], above 64 µg/mL; in the series on Escherichia coli [12], 0.06 µg/mL (≈ 0.156 µM); in the series on Pseudomonas aeruginosa [13] it was above 64 µg/mL; against Klebsiella pneumoniae [14] it was 32 µg/mL (≈ 83.4 µM); against Pseudomonas aeruginosa [15] it was above 64 µg/mL. In addition, the MIC90 in the series on Klebsiella aerogenes was 0.25 µg/mL (≈ 0.652 µM); in the series on Serratia marcescens, above 64 µg/mL; with Klebsiella pneumoniae [16], 32 µg/mL (≈ 83.4 µM); against Citrobacter freundii it was 0.25 µg/mL (≈ 0.652 µM); in the series with Pseudomonas aeruginosa [17], above 64 µg/mL; against Escherichia coli [18], 0.06 µg/mL (≈ 0.156 µM). Moreover, the MIC90 is 0.06 µg/mL (≈ 0.156 µM) in the series with Escherichia coli [19], 32 µg/mL (≈ 83.4 µM) against Klebsiella pneumoniae [20] and above 64 µg/mL in [10]. Moreover, the ED50 turned out to be 1.04 mg/kg in the series with Pseudomonas aeruginosa [2] and 1.3 mg/kg in the series with Pseudomonas aeruginosa [5]. For the same molecule, in [7], the degraded at 100 h, 1 µM turned out to be 50%. The MIC with Klebsiella pneumoniae [3] was below 1 µg/mL; against Pseudomonas aeruginosa [4] it was 0.5 µg/mL (≈ 1.3 µM); with Acinetobacter baumannii it was 0.25 µg/mL (≈ 0.652 µM).

The record behind these values is ChEMBL document CHEMBL2016521, “Preparation, gram-negative antibacterial activity, and hydrolytic stability of novel siderophore-conjugated monocarbam diols” (ACS Med Chem Lett, 2011).
